Experimental data taken from ChEMBL document CHEMBL5500386, “Design, synthesis and bioactivity evaluation of 4-hydroxycoumarin derivatives as potential anti-inflammatory agents against acute lung injury and colitis” (Eur J Med Chem, 2024).
Activity calls are given as the source filed them. The rule behind the calls is not given here.

Each molecule was assayed on J774.A1 (assay: Antiinflammatory activity in LPS-induced mouse J774.a1 cells assessed as inhibition of IL-6 production at 10 uM pretreated for 2 hrs followed by LPS stimulation and measured after 30 mins by ELISA relative to control). Settings: time 2.5 hrs.
Assay type: functional
How it was run: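 J774A.1 cells (DMEM, 10 % FBS, 37 °C) treated with 10 μM compound or 4-HC for 2 h, then LPS. After 30 min, IL-6 in medium measured by ELISA. Result is % inhibition, mean ± SEM of three independent experiments.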

Structure (SMILES) | inhibition | inhibition at 10 µM [%]
CN(C)CCCOc1cc(=O)oc2ccccc12 | inactive | 
O=c1cc(OCCN2CCOCC2)c2ccccc2o1 |  | 17.5
O=c1cc(OCCCCN2CCOCC2)c2ccccc2o1 | inactive | 
O=c1cc(OCCCNCCc2cccs2)c2ccccc2o1 | inactive | 
O=c1cc(OCC2CO2)c2ccccc2o1 (centres undefined) | inactive | 
O=c1cc(OCCCNCCCN2CCOCC2)c2ccccc2o1 | inactive | 
CC1CCCN(CCCOc2cc(=O)oc3ccccc23)C1 (centres undefined) | inactive | 
O=c1cc(OCCCNCCCN2CCCC2)c2ccccc2o1 |  | 54.4
COCCN1CCN(CCCOc2cc(=O)oc3ccccc23)CC1 | inactive | 
O=c1cc(OCCNCCCN2CCOCC2)c2ccccc2o1 |  | 21.8
O=c1cc(OCc2cccc(F)c2)c2ccccc2o1 |  | 4.36
O=c1cc(OCCN2CCN(C3CC3)CC2)c2ccccc2o1 | inactive | 
O=c1cc(OCCOCCN2CCNCC2)c2ccccc2o1 |  | 50.1
O=c1cc(OCCN2CCN(CCO)CC2)c2ccccc2o1 |  | 48.8
COCCN1CCN(CCOc2cc(=O)oc3ccccc23)CC1 | inactive | 
CCN1CCN(CCOc2cc(=O)oc3ccccc23)CC1 |  | 18.1
O=c1cc(OCCNCCc2cccs2)c2ccccc2o1 |  | 34.7
Cc1cc(C)cc(COc2cc(=O)oc3ccccc23)c1 |  | 17.5
CC1CCCN(CCOc2cc(=O)oc3ccccc23)C1 (centres undefined) |  | 48.8
O=c1cc(O)c2ccccc2o1 [4-HYDROXYCOUMARINS] |  | 17.3
O=c1cc(OCCCN2CCN(CCO)CC2)c2ccccc2o1 |  | 51.3
COc1cccc(COc2cc(=O)oc3ccccc23)c1 |  | 50.4
CC(=O)N1CCN(CCCOc2cc(=O)oc3ccccc23)CC1 |  | 42.3
O=c1cc(OCCCN2CCCC2)c2ccccc2o1 |  | 39
CCN1CCN(CCCOc2cc(=O)oc3ccccc23)CC1 |  | 30.1

The molecules below were run on J774.A1 (assay: Cytotoxicity against mouse J774.A1 cells assessed as reduction in cell viability at 10 uM measured after 24 hrs by MTT assay). Settings: j774.a1, 24 h.
Assay type: toxicity, cell-based
How it was run: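 J774A.1 cells seeded and incubated 24 h, then exposed to 10 μM compound for 24 h. MTT (5.0 mg/mL) added as 10 % for 4 h, formazan dissolved in DMSO with 30 min shaking, absorbance read at 490 nm. Expressed as % of control.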

Structure (SMILES) | Activity
O=c1cc(OCCOCCN2CCNCC2)c2ccccc2o1 | Non-Toxic
O=c1cc(OCCCN2CCN(CCO)CC2)c2ccccc2o1 | Non-Toxic
CC(=O)N1CCN(CCCOc2cc(=O)oc3ccccc23)CC1 | Non-Toxic

Each molecule was assayed on Mus musculus (assay: Protection against LPS-induced C57BL/6 mouse model of acute lung injury assessed as reduction in IL-6 level in serum at 20 mg/kg, po administered 3 times for every 12 hrs followed by LPS stimulation at 5 mg/kg and measured after 6 hrs by ELISA). Settings: time 30.0 hrs.
Assay type: functional, organism-based
How it was run: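 C57BL/6 mice, 6 per group. Gavaged at 20 mg/kg three times at 12 h intervals; controls received saline, and dexamethasone 20 mg/kg served as reference. After the last dose, LPS 5 mg/kg given intratracheally. At 6 h, blood collected for serum IL-6 by ELISA. Left lung lavaged with 3 × 200 μL saline, and BALF assayed for IL-6, total protein and neutrophil count. Mean ± SEM, n = 6.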

Structure (SMILES) | Activity
C[C@@H]1C[C@H]2[C@@H]3CCC4=CC(=O)C=C[C@]4(C)[C@@]3(F)[C@@H](O)C[C@]2(C)[C@@]1(O)C(=O)CO | Active
